Assay results collected from several papers.
Each line is one published result; the experiments were not run side by side.
Target: Vascular endothelial growth factor receptor 1 (FLT1, Homo sapiens, UniProt P17948)

| Structure (SMILES) | assay | conditions | endpoint | value |
| --- | --- | --- | --- | --- |
| O=C1Nc2ccc(Cl)cc2C1=Cc1cc(Cl)c(O)c(Cl)c1 | cell-free assay | 0.5 µM | remaining signal | 85% |
| O=C(N[C@H]1CCCCC/C=C\C2C[C@@]2(C(=O)O)NC(=O)[C@@H]2C[C@@H](Oc3ccncc3)CN2C1=O)OC1CCCC1 (some centres unmarked) | cell-free assay, competition with immobilised ligand | 1 µM | remaining binding | 100% |
| O=C(Nc1cnn(-c2csc(C(=O)NC3COC3)c2)c1)Nc1ccccc1Cl | enzyme activity, inhibitor | 5 µM | remaining activity | 101% |
| N#CC1(c2ccccn2)CCN(Cc2cc(C(=O)N3CCCC3)c(=O)n3ccccc23)CC1 | cell-free assay, competition with immobilised ligand | 1 µM | remaining binding | 100% |
| CNCc1ccc(-c2cc(-c3nc(-c4ccc(S(=O)(=O)C(C)C)cc4)cnc3N)on2)cc1 | enzyme activity, inhibitor | 0.4 µM | inhibition | 50% |
| CC(C)(C)C(=O)c1sc(NC2CCCCC2)nc1N | enzyme activity, inhibitor | 10 µM | remaining activity | 82% |
| CSc1cccnc1N1CCN(Cc2nc3ccccc3[nH]2)CC1 | cell-free assay, competition with immobilised ligand | 1 µM | remaining binding | 100% |
| CCOc1cc(-c2nncn2C)ccc1Nc1ncc2cc(C)nc(NCC(C)(C)C)c2n1 | enzyme activity, inhibitor, FRET | 1 µM | inhibition | < 15% |
| Cc1ccc(Nc2nccc(N(C)c3ccc4c(C)n(C)nc4c3)n2)cc1S(N)(=O)=O | enzyme activity, inhibitor | 10 µM | inhibition | 102% |
| COc1cc(-c2cn(C3CCc4c(F)cccc4N(CC(F)(F)F)C3=O)nn2)ccc1-n1cnc(C)c1 (centres unmarked) | cell-free assay, competition with immobilised ligand | 1 µM | remaining binding | 97% |
| COc1cc2ncnc(Nc3ccc(Oc4ccccc4)cc3C)c2cc1OC | enzyme activity, inhibitor | 1 µM | inhibition | -2% |
| COc1cc(/C=C/C(=O)CC(=O)/C=C/c2ccc(O)c(OC)c2)ccc1O | enzyme activity, inhibitor | 1 µM | activity vs control | 67% |
| Cc1cnc(NC2CCOCC2)nc1-n1cnc(C(=O)NC(CN)c2cc(F)cc(Cl)c2)c1 (centres unmarked) | enzyme activity, inhibitor, radiometric | 1 µM | remaining activity | 92% |
| CCCS(=O)(=O)Nc1ccc(F)c(C(=O)c2c[nH]c3ncc(-c4ccc(Cl)cc4)cc23)c1F | enzyme activity, inhibitor | 1 µM | inhibition | < 10% |
| O=C(O)[C@@H]1[C@@H](Cn2nnc3ccccc3c2=O)CC[C@H]1C(=O)c1ccc(OCCC2CCOCC2)cc1 | cell-free assay, competition with immobilised ligand | 1 µM | remaining binding | 100% |
| CC(C)(C)c1nc2c(s1)c1nc(N)ncc1c1ccc(NS(=O)(=O)c3c(F)cccc3F)c(F)c12 | enzyme activity, inhibitor, radiometric | 1 µM | remaining activity | 111% |
| COc1cc(Nc2cnc(C#N)c(O[C@H](C)CN(C)C)n2)ncc1-c1cnn(C)c1 | enzyme activity, inhibitor, radiometric | 10 µM | remaining activity | 31% |
| CS(=O)(=O)N1CCCC(NC(=O)[C@H](CCC2CCCCC2)NC(=O)c2ccc(CNc3ncnc4c3nnn4-c3ccccc3)cc2)C1 (some centres unmarked) | cell-free assay, competition with immobilised ligand | 0.1 µM | remaining binding | 86% |
| CNC(=O)c1cc(Oc2ccc(NC(=O)Nc3ccc(Cl)c(C(F)(F)F)c3)cc2)ccn1 | cell-free assay | 0.5 µM | remaining signal | 50.5% |
| Cc1cc(NC(=O)c2cccc3cc(-c4cccc5[nH]nc(N)c45)ccc23)ccc1F | enzyme activity, inhibitor | 0.1 µM | activity vs control | 2% |
| Nc1nc(Nc2ccccc2)sc1C(=O)c1c(F)cccc1F | enzyme activity, inhibitor | 10 µM | remaining activity | 17% |
| O=C1NC(=O)c2cc(Nc3ccc(F)cc3)c(Nc3ccc(F)cc3)cc21 | cell-free assay | 0.5 µM | remaining signal | 81.5% |
| COc1cc(Cl)c(C(=O)N[C@@H](CN[C@H]2CC[C@@H](N)CC2)Cc2ccc(C#N)cc2)cc1-c1ccc(CN[C@H](C)c2ccc(C)cc2)o1 | enzyme activity, inhibitor | 1 µM | remaining activity | 102% |
| C=CC(=O)Nc1cc(Nc2nccc(Nc3cc(Cl)c(F)cc3C(C)(C)O)n2)c(OC)cc1N1CC[C@@H](N(C)C)C1 | enzyme activity, inhibitor | 1 µM | inhibition | 0% |
| CCN(CC)CCNC(=O)c1c(C)[nH]c(/C=C2\C(=O)Nc3ccc(F)cc32)c1C | enzyme activity, inhibitor | 10 µM | inhibition | 102% |
| CS(=O)(=O)NCC[C@H](NC(=O)c1cncc2c1cnn2-c1ccc(F)cc1)c1ccnc(S(C)(=O)=O)c1 | cell-free assay, competition with immobilised ligand | 1 µM | remaining binding | 90% |
| Cc1ccc(-n2nc(C(C)(C)C)cc2NC(=O)Nc2ccc(OCCN3CCOCC3)c3ccccc23)cc1 | enzyme activity, inhibitor | 10 µM | inhibition | 96% |
| O=S(=O)(NC1CCC(c2cc(F)ccc2F)(S(=O)(=O)c2ccc(Cl)cc2)CC1)C(F)(F)F (centres unmarked) | cell-free assay, competition with immobilised ligand | 1 µM | remaining binding | 86% |
| CCN(CC)c1ccc(C2=NNC(=O)CC2C)cc1[N+](=O)[O-] (centres unmarked) | enzyme activity, inhibitor | 10 µM | remaining activity | 104% |
